# Experimental data as given in ChEMBL document CHEMBL1134050, “Phenyl benzenesulfonamides are novel and selective 5-HT6 antagonists: identification of N-(2,5-dibromo-3-fluorophenyl)-4-methoxy-3-piperazin-1-ylbenzenesulfonamide (SB-357134)” (Bioorg Med Chem Lett, 2001).
# pKi: −log10 of the molar value.
# Legend:
# [1] = molecular target: 5-hydroxytryptamine receptor 2A (Homo sapiens, UniProt P28223); assay: Compound was evaluated for binding affinity against human cloned 5-hydroxytryptamine 2A receptor in HEK 293 cells using [3H]ketanserin as the radioligand; type: cell-based, HEK293
# Sequence of 5-hydroxytryptamine receptor 2A (P28223 whole entry): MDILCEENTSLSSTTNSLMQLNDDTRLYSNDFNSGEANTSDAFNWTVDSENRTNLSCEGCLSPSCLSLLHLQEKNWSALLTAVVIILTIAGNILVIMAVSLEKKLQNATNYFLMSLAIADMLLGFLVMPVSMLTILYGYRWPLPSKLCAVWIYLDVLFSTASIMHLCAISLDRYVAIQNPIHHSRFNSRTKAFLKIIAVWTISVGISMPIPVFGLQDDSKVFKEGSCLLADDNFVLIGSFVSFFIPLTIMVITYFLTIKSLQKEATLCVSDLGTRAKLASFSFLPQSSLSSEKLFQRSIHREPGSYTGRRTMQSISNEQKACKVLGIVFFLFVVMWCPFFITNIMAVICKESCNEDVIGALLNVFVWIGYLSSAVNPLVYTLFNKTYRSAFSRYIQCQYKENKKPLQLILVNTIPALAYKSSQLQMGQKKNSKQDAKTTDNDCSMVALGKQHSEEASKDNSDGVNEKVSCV
# [2] = Bioavailability in rat (dose 10 mg/kg in 10% Encapsin and 2% DMSO p.o.); conditions: in vivo, po
# [3] = molecular target: T1, 5-hydroxytryptamine receptor 2C (Homo sapiens, UniProt P28335); assay: Compound was evaluated for binding affinity against human cloned 5-hydroxytryptamine 2C receptor in HEK 293 cells using [3H]mesulergine as the radioligand; type: cell-based, HEK293
# T1 sequence (P28335 whole entry): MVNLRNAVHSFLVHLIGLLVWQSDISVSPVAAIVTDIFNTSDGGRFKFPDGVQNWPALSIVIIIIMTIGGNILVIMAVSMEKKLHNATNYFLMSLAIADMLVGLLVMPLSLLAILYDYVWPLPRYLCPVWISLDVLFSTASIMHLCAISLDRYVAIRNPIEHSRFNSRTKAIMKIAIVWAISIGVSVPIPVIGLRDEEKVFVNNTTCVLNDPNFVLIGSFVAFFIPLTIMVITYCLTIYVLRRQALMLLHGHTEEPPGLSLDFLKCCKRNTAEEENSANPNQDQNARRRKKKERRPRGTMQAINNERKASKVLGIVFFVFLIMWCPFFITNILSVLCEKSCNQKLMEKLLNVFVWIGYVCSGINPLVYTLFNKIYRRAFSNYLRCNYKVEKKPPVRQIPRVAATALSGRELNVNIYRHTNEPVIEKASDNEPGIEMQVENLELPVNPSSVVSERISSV
# [4] = molecular target: 5-hydroxytryptamine receptor 1D (Homo sapiens, UniProt P28221); assay: Compound was evaluated for binding affinity against human cloned 5-hydroxytryptamine 1D receptor in CHO cells using [3H]5-HT as the radioligand; type: cell-based
# Sequence of 5-hydroxytryptamine receptor 1D (P28221 whole entry, the tested form may be a part): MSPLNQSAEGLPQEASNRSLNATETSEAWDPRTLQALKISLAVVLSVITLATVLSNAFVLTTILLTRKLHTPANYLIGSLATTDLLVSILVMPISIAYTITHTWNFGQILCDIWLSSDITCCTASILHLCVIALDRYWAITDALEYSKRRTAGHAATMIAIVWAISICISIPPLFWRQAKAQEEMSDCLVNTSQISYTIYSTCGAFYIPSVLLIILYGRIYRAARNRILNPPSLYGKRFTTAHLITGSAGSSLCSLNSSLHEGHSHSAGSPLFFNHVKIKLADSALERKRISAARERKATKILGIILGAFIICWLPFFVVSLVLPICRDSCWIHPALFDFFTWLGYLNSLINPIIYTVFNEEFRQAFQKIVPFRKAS
# [5] = Plasma Clearance measured at steady-state following iv infusion at 0.6 mg/kg/h in rats; type: ADME, organism-based; parameters: route intravenous; conditions: rat, 0.6 mg/kg/h infusion
# D(3) dopamine receptor = D(3) dopamine receptor (Homo sapiens, UniProt P35462); assay: Compound was evaluated for binding affinity against Dopamine receptor D3 in CHO cells using [125I]iodosulpiride as the radioligand; type: cell-based
# Sequence of D(3) dopamine receptor (P35462 whole entry): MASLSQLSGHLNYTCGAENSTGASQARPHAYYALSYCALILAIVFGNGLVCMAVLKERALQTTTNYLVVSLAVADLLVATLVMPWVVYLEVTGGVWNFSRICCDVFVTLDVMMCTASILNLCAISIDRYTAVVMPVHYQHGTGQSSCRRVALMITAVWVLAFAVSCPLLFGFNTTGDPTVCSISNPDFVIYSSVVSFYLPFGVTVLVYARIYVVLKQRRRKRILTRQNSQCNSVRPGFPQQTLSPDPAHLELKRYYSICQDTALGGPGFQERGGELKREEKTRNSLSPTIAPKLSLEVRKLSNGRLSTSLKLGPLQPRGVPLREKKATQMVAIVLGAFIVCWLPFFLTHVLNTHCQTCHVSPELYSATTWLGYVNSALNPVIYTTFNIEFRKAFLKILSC
# In short: (§1)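 Radioligand binding to human cloned receptors: 5-HT1A in HEK 293 cells with [3H]-8-OH-DPAT; 5-HT1B and 5-HT1E in CHO cells with [3H]-5-HT; 5-HT2B in HEK 293 cells with [3H]-5-HT; D2 and D3 in CHO cells with [125I]-iodosulpride. Values are the mean of at least two determinations, each within 0.2 log unit of the mean.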
# [6] = molecular target: 5-hydroxytryptamine receptor 4 (Homo sapiens, UniProt Q13639); assay: Compound was evaluated for the binding affinity against human cloned 5-hydroxytryptamine 4 receptor in HeLa cells using [3H]-LSD as the radioligand; type: cell-based
# Sequence of 5-hydroxytryptamine receptor 4 (Q13639 whole entry): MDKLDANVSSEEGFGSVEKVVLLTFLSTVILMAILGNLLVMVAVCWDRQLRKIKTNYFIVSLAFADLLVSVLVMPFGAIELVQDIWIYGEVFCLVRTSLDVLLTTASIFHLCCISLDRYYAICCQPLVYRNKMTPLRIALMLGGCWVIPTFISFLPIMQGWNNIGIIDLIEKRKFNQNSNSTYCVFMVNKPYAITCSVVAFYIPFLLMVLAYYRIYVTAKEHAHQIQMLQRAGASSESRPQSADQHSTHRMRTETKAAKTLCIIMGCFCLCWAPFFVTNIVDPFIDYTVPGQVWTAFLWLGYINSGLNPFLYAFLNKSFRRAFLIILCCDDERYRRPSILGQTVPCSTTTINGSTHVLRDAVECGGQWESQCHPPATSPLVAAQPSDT
# [7] = molecular target: 5-hydroxytryptamine receptor 1B (Homo sapiens, UniProt P28222); assay: Compound was evaluated for binding affinity against human cloned 5-hydroxytryptamine 1B receptor in CHO cells using [3H]5-HT as the radioligand; type: cell-based; in short: as §1
# Sequence of 5-hydroxytryptamine receptor 1B (P28222 whole entry): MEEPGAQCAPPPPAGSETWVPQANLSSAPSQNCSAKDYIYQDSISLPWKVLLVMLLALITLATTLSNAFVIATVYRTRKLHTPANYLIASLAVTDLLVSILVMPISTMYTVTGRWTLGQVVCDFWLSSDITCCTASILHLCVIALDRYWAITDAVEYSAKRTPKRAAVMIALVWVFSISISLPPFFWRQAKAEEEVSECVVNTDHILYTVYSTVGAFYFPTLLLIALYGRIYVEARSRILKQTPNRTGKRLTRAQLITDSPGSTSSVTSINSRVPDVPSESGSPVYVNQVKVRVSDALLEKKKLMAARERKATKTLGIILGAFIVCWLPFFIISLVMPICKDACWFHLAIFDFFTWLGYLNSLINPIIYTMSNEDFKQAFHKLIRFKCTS
# [8] = molecular target: T2, 5-hydroxytryptamine receptor 1A (Homo sapiens, UniProt P08908); assay: Compound was evaluated for binding affinity against human cloned 5-hydroxytryptamine 1A receptor in HEK 293 cells using [3H]8-OH-DPAT as the radioligand; type: cell-based, HEK293; in short: as §1
# T2 sequence (P08908 whole entry): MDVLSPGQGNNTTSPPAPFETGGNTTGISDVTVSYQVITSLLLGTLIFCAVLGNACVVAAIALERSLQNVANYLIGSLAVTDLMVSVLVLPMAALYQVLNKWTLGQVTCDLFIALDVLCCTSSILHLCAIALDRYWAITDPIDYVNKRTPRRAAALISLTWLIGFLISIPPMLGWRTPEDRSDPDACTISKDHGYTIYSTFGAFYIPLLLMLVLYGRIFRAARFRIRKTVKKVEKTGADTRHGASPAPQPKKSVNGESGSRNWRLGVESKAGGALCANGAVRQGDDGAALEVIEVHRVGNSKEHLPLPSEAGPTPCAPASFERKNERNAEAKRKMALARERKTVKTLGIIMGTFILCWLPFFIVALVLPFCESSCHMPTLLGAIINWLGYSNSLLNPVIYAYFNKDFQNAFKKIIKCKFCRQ
# [9] = molecular target: 5-hydroxytryptamine receptor 7 (Homo sapiens, UniProt P34969); assay: Displacement of [3H]-5-CT from human 5-hydroxytryptamine 7 receptor expressed in HEK-293 cells; type: cell-based, HEK293
# Sequence of 5-hydroxytryptamine receptor 7 (P34969 whole entry): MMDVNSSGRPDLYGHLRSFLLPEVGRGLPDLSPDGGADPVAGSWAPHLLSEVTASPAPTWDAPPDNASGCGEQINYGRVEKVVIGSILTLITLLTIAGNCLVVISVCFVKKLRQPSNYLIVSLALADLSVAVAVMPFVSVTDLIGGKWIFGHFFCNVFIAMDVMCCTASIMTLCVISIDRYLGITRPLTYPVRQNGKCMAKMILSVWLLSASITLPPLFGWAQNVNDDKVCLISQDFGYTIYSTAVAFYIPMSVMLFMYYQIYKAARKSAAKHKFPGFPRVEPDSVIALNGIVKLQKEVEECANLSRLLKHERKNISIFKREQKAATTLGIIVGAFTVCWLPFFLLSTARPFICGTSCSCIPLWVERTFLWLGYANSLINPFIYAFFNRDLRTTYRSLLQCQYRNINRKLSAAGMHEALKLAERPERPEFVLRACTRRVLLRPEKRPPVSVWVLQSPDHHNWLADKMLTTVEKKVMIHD
# [10] = molecular target: T3, 5-hydroxytryptamine receptor 1F (Homo sapiens, UniProt P30939); assay: Compound was evaluated for binding affinity against human cloned 5-hydroxytryptamine 1F receptor in CHO cells using [3H]-5-HT as the radioligand; type: cell-based
# T3 sequence (P30939 whole entry): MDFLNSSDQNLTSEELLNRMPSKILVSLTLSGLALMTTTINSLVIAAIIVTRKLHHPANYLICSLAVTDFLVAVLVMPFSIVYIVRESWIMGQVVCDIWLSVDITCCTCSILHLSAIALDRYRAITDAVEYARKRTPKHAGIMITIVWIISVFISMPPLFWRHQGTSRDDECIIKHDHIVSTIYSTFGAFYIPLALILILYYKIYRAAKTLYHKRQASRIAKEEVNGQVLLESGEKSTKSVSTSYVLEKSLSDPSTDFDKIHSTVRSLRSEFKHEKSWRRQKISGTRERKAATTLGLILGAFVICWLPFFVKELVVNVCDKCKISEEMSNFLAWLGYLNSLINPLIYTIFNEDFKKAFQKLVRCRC
# [11] = molecular target: 5-hydroxytryptamine receptor 2B (Homo sapiens, UniProt P41595); assay: Compound was evaluated for binding affinity against human cloned 5-HT2B receptor in HEK 293 cells using [3H]5-HT as the radioligand; type: cell-based, HEK293; in short: as §1
# Sequence of 5-hydroxytryptamine receptor 2B (P41595 whole entry): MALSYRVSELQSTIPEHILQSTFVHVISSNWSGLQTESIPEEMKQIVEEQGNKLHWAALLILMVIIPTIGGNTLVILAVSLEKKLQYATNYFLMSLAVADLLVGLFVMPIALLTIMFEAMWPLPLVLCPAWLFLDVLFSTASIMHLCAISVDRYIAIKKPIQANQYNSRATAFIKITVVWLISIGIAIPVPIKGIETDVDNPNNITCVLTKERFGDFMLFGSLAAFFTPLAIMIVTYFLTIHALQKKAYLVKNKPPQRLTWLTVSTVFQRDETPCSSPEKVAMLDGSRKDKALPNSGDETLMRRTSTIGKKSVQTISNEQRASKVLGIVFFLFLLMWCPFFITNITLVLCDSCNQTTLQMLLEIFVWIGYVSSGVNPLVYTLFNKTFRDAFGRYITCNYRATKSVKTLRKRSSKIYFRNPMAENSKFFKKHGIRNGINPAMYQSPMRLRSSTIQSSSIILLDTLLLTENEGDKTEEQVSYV
# [12] = molecular target: 5-hydroxytryptamine receptor 1E (Homo sapiens, UniProt P28566); assay: Compound was evaluated for binding affinity against human cloned 5-hydroxytryptamine 1E receptor in CHO cells using [3H]5-HT as the radioligand; type: cell-based; in short: as §1
# Sequence of 5-hydroxytryptamine receptor 1E (P28566 whole entry): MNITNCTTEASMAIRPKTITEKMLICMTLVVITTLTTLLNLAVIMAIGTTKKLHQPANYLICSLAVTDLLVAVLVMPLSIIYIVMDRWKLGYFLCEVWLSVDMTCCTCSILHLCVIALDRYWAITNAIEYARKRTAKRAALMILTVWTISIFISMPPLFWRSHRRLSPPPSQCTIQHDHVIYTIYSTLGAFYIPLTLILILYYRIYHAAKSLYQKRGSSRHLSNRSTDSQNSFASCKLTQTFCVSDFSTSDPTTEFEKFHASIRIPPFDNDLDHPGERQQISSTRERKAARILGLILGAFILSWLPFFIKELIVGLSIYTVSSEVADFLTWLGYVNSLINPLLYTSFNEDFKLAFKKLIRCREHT
# D(2) dopamine receptor = D(2) dopamine receptor (Homo sapiens, UniProt P14416); assay: Compound was evaluated for binding affinity against Dopamine receptor D2 in CHO cells using [125I]iodosulpiride as the radioligand; type: cell-based; in short: as §1
# Sequence of D(2) dopamine receptor (P14416 whole entry): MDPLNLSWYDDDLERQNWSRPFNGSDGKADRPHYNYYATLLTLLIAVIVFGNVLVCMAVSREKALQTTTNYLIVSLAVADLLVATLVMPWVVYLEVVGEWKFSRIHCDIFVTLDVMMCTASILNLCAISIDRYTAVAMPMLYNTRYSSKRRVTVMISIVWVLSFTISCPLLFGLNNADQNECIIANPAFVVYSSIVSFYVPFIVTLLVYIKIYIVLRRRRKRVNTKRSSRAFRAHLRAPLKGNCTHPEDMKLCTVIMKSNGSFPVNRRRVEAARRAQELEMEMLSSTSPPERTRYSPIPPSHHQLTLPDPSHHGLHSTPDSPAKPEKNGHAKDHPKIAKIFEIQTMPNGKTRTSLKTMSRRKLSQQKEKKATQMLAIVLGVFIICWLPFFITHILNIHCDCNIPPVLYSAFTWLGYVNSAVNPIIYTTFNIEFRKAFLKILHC
# [13] = molecular target: T4, Alpha-1B adrenergic receptor (Homo sapiens, UniProt P35368); assay: Compound was evaluated for binding affinity against Alpha-1B adrenergic receptor
# T4 sequence (P35368 whole entry): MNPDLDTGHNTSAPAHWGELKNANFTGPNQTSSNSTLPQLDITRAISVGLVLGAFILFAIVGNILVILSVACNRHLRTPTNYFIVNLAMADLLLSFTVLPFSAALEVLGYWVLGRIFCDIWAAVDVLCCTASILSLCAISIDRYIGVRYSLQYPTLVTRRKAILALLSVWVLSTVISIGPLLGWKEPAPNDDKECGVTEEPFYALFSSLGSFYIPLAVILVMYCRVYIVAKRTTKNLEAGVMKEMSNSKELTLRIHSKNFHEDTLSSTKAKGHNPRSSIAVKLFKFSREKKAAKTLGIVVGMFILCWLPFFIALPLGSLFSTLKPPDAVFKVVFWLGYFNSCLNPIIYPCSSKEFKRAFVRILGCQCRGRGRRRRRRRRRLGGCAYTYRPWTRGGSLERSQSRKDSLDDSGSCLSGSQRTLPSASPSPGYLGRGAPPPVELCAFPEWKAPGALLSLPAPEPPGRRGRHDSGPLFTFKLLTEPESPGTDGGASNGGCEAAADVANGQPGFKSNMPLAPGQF
# Rattus norvegicus [14] = species: Rattus norvegicus; assay: Blood: Brain distribution ratio is determined in rat; type: ADME, organism-based
# In short: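 Rats received iv infusion for 8 h, and the brain:blood ratio was taken at steady state.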
# Rattus norvegicus [15] = assay: Pharmacokinetic property( plasma concentration) was determined upon 10 mg/kg in 1% methylcellulose peroral administration in rats; type: ADME, organism-based; parameters: dose 10 mg/kg, route oral; conditions: in vivo, po
# [16] = molecular target: 5-hydroxytryptamine receptor 6 (Homo sapiens, UniProt P50406); assay: Binding affinity against human 5-hydroxytryptamine 6 receptor
# Sequence of 5-hydroxytryptamine receptor 6 (P50406 whole entry): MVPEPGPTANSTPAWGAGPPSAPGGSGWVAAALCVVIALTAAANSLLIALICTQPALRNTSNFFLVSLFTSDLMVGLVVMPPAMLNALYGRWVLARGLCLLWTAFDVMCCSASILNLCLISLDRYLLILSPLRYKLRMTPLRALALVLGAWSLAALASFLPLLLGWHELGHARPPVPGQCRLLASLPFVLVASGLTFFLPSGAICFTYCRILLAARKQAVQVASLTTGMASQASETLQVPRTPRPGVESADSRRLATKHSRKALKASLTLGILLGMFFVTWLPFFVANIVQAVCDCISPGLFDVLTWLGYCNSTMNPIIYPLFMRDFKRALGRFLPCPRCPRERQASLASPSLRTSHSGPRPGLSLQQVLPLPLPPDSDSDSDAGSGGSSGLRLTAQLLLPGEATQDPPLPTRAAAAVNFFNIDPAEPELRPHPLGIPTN
# [17] = Bioavailability was determined upon 10 mg/kg in 1% methylcellulose peroral administration in rats; type: ADME, organism-based; conditions: rat, in vivo, po
# In short: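 Rats were given 10 mg/kg orally as a suspension in 1% methylcellulose (v/v) aq (n=3). Blood drug levels were determined by LC/MS/MS, and AUC/dose and bioavailability were derived from them.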
Compound,pKi [1],bioavailability [2] [%],pKi [3],pKi [4],clearance [5] [mL/min/kg],pKi (D(3) dopamine receptor),pKi [6],pKi [7],pKi [8],pKi [9],pKi [10],pKi [11],pKi [12],pKi (D(2) dopamine receptor),pKi [13],Distribution ratio (Rattus norvegicus [14]),AUC (Rattus norvegicus [15]),pKi [16],bioavailability [17] [%]
COc1ccc(S(=O)(=O)Nc2cc(Br)cc(F)c2Br)cc1N1CCNCC1,< 5.10,65,< 5.30,< 5.40,14,< 5.30,< 5.30,< 5.40,< 5.20,< 5.00,< 5.00,< 5.40,< 5.00,< 5.30,< 5.10,–,–,–,–
COc1ccc(S(=O)(=O)Nc2cc(Cl)cc(Cl)c2)cc1N1CCNCC1,–,–,–,–,4,–,–,–,–,–,–,–,–,–,–,0.02,450 uM min uM-1,9.20,51
